Laboratory results as given in ChEMBL document CHEMBL5653631, “A Potent and Selective ULK1 Inhibitor Suppresses Autophagy and Sensitizes Cancer Cells to Nutrient Stress” (iScience, 2018).
One block for each compound: values may come before it.

Tests used:
[1] = target: Aurora kinase B (Homo sapiens) (UniProt Q96GD4); assay: Inhibition of human recombinant AurB at 500 nM in presence of ATP by radiometric assay relative to control
Method in brief: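 Part of a radiometric in vitro activity panel of 327 recombinant human kinases. Each kinase was tested in duplicate at one inhibitor concentration. Activity remaining was expressed as a percentage of the vehicle control, and percent inhibition was taken as 100 minus that value.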

[2] = target: Tyrosine-protein kinase Tec (Homo sapiens) (UniProt P42680); assay: Inhibition of human recombinant TEC at 500 nM in presence of ATP by radiometric assay relative to control
Tyrosine-protein kinase Tec (Homo sapiens), sequence (P42680 whole entry, looked up): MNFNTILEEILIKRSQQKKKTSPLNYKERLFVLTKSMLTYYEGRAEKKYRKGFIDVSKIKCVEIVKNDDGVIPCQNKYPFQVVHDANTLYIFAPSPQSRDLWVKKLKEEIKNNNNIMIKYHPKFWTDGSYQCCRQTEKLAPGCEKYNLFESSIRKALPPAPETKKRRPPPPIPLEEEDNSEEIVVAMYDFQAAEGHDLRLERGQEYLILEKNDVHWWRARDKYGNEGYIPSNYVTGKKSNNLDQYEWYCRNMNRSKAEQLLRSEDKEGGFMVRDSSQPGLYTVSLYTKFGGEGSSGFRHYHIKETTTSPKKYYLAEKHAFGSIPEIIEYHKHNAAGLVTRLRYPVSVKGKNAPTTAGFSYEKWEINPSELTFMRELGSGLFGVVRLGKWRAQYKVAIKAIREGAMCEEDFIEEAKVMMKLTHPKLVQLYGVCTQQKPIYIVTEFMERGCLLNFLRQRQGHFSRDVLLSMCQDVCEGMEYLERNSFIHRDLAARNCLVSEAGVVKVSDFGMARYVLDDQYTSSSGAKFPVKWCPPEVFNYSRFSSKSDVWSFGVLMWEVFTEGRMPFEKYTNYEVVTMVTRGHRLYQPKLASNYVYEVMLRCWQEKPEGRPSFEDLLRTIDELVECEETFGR

[3] = target: Myosin light chain kinase 2, skeletal/cardiac muscle (Homo sapiens) (UniProt Q9H1R3); assay: Inhibition of human recombinant skMLCK at 500 nM related to control ULK1
[4] = target: Dual specificity protein kinase CLK3 (Homo sapiens) (UniProt P49761); assay: Inhibition of human recombinant CLK3 at 500 nM related to control ULK1
Dual specificity protein kinase CLK3 (Homo sapiens), sequence (P49761 whole entry, looked up): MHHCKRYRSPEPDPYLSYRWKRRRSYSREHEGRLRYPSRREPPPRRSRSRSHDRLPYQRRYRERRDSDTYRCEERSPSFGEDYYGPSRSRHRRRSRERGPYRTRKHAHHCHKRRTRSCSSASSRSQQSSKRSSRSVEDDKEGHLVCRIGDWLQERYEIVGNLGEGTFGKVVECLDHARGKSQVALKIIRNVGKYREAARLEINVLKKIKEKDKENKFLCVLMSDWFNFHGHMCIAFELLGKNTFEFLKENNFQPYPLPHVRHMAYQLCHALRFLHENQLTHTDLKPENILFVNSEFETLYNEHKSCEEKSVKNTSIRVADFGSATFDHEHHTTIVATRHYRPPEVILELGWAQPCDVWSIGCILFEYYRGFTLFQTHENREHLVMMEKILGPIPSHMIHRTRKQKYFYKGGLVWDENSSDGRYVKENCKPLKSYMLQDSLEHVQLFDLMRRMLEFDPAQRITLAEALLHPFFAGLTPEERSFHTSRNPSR

[5] = target: Tyrosine-protein kinase receptor UFO (Homo sapiens) (UniProt P30530); assay: Inhibition of human recombinant AXL at 500 nM in presence of ATP by radiometric assay relative to control
Method in brief: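 Panel of 327 recombinant human kinases, each assayed in vitro by radiometric activity assay in duplicate at a single inhibitor concentration per compound, chosen with reference to its ULK1 inhibition. Activity remaining was expressed as percent of vehicle control, and percent inhibition was calculated as 100 minus percent activity remaining.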

[6] = target: Leukocyte tyrosine kinase receptor (Homo sapiens) (UniProt P29376); assay: Inhibition of human recombinant LTK at 500 nM related to control ULK1
[7] = target: Cyclin-dependent kinase 3 (Homo sapiens) (UniProt Q00526); assay: Inhibition of human recombinant CDK3 at 15 nM in presence of ATP by radiometric assay relative to control
Cyclin-dependent kinase 3 (Homo sapiens), sequence (Q00526 whole entry, looked up): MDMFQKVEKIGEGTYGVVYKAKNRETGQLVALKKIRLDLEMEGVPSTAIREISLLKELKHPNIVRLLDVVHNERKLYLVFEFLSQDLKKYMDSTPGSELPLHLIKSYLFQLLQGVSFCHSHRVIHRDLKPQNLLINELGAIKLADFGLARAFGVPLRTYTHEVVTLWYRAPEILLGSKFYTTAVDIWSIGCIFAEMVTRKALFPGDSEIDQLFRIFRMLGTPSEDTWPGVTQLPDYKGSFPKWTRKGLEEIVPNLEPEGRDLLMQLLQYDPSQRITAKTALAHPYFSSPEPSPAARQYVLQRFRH

[8] = target: Tyrosine-protein kinase CSK (Homo sapiens) (UniProt P41240); assay: Inhibition of human recombinant CSK at 15 nM related to control ULK1
[9] = target: Ephrin type-A receptor 5 (Homo sapiens) (UniProt P54756); assay: Inhibition of human recombinant EphA5 at 15 nM related to control ULK1
Ephrin type-A receptor 5 (Homo sapiens), sequence (P54756 whole entry): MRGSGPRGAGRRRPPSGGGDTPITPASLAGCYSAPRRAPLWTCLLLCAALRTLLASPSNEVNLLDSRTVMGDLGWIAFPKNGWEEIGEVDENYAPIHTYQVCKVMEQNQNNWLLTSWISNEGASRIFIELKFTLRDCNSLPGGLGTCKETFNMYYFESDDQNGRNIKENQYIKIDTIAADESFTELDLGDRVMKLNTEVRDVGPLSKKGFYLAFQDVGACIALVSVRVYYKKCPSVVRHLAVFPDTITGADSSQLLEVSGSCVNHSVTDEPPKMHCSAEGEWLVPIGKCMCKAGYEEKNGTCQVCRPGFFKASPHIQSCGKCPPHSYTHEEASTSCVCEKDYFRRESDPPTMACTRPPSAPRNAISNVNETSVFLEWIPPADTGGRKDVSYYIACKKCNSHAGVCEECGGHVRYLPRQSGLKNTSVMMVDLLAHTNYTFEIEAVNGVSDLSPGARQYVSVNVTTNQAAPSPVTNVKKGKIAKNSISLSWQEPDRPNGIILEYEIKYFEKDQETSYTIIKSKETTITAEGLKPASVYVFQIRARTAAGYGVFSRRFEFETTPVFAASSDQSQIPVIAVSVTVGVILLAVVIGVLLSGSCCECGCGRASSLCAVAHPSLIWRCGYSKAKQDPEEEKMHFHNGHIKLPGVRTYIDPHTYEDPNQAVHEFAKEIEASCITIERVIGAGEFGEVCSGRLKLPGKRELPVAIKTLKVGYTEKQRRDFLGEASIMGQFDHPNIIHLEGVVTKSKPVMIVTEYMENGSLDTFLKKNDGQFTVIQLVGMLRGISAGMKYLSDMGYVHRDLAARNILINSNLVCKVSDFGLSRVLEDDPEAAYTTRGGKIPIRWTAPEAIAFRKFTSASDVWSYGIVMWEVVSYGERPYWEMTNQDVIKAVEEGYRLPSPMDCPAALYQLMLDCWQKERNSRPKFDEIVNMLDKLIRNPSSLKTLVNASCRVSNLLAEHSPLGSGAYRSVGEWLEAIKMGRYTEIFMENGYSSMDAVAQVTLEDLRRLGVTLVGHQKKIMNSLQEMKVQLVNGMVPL

[10] = target: Dual specificity protein kinase CLK3 (Homo sapiens) (UniProt P49761); assay: Inhibition of human recombinant CLK3 at 15 nM related to control ULK1
[11] = target: Fibroblast growth factor receptor 2 (Homo sapiens) (UniProt P21802); assay: Inhibition of human recombinant FGFR2 at 15 nM related to control ULK1
Fibroblast growth factor receptor 2 (Homo sapiens), sequence (P21802 22-821 limits assumed): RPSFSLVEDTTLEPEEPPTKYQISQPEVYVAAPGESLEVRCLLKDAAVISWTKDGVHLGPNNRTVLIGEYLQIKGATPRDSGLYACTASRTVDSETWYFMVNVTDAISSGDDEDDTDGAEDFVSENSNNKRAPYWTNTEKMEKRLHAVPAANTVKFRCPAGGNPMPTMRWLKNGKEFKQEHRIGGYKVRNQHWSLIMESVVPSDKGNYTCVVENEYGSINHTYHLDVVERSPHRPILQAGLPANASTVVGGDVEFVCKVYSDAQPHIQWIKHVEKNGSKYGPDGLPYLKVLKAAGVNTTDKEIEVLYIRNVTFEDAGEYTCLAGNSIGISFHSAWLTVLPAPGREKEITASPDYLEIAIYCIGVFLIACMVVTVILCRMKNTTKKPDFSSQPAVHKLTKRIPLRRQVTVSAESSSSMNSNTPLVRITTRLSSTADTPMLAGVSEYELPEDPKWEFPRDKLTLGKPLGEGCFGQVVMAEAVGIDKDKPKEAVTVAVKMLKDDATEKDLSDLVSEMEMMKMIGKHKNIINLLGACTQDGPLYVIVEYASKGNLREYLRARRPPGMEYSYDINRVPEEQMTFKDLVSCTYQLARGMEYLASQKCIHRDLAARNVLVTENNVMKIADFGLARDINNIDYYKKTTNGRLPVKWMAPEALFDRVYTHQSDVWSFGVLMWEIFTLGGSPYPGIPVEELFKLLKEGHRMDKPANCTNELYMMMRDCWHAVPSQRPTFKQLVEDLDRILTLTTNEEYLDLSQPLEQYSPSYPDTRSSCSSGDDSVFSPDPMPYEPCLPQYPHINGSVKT

[12] = target: Cyclin-dependent kinase 4 (Homo sapiens) (UniProt P11802); assay: Inhibition of human recombinant CDK4 at 15 nM in presence of ATP by radiometric assay relative to control
[13] = target: T1, Serine/threonine-protein kinase ULK3 (Homo sapiens) (UniProt Q6PHR2); assay: Inhibition of human recombinant ULK3 at 15 nM in presence of ATP by radiometric assay relative to control
T1 sequence (whole entry): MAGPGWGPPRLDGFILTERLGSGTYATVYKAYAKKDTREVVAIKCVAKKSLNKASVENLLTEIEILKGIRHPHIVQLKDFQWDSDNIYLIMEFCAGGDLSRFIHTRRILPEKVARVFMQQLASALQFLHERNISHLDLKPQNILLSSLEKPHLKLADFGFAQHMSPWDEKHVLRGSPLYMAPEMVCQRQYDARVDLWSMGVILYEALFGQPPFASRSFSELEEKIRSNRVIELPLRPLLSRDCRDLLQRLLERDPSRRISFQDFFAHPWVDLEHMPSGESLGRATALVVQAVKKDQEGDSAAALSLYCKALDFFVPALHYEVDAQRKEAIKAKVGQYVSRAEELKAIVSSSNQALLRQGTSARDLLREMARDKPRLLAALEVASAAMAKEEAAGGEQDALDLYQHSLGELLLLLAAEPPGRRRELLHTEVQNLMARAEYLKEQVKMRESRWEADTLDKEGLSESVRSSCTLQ

[14] = target: Cyclin-dependent kinase-like 1 (Homo sapiens) (UniProt Q00532); assay: Inhibition of human recombinant CDKL1 at 15 nM in presence of ATP by radiometric assay relative to control
[15] = target: Serine/threonine-protein kinase/endoribonuclease IRE1 (Homo sapiens) (UniProt O75460); assay: Inhibition of human recombinant IRE1 at 15 nM related to control ULK1
[16] = target: Mitogen-activated protein kinase 10 (Homo sapiens) (UniProt P53779); assay: Inhibition of human recombinant JNK3 at 15 nM related to control ULK1
Mitogen-activated protein kinase 10 (Homo sapiens), sequence (P53779 whole entry): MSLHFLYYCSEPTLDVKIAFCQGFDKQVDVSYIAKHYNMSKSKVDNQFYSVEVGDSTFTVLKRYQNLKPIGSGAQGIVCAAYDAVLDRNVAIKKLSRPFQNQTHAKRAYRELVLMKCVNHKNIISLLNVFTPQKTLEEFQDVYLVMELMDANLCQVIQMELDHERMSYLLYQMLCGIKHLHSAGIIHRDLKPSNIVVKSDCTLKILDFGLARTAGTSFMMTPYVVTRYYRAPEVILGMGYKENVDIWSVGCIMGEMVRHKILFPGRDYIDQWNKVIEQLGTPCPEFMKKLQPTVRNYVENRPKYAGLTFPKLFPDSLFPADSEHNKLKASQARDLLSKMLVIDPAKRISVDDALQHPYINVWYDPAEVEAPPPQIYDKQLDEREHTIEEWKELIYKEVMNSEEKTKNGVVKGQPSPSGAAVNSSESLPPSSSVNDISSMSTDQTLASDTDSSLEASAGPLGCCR

[17] = target: Ephrin type-A receptor 2 (Homo sapiens) (UniProt P29317); assay: Inhibition of human recombinant EphA2 at 15 nM related to control ULK1
Ephrin type-A receptor 2 (Homo sapiens), sequence (P29317 whole entry): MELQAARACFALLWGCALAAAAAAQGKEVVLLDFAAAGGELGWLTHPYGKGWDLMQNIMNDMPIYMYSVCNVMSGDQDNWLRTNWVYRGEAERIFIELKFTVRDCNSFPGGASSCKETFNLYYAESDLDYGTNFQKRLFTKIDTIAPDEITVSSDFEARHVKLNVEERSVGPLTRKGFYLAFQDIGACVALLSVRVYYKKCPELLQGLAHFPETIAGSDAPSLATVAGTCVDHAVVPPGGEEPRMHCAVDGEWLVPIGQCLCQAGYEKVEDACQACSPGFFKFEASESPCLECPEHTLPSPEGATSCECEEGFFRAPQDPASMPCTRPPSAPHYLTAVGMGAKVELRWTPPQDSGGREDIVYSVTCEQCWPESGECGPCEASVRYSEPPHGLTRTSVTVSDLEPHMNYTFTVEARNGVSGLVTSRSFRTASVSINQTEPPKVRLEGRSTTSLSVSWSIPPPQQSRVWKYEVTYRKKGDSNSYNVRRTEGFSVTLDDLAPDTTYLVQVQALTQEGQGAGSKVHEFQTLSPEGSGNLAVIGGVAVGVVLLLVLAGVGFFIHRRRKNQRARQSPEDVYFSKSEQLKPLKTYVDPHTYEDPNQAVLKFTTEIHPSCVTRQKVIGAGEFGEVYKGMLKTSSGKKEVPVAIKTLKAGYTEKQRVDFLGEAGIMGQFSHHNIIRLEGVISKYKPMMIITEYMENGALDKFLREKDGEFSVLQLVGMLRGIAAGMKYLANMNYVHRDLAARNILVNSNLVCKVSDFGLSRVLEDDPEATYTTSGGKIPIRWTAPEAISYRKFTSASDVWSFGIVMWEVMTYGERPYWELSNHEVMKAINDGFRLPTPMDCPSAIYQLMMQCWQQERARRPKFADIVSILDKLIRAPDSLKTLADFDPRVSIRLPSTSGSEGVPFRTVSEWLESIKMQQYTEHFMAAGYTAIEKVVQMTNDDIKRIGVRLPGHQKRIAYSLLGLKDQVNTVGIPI

[18] = target: Serine/threonine-protein kinase WNK2 (Homo sapiens) (UniProt Q9Y3S1); assay: Inhibition of human recombinant Wnk2 at 40 nM in presence of ATP by radiometric assay relative to control
[19] = target: Fibroblast growth factor receptor 2 (Homo sapiens) (UniProt P21802); assay: Inhibition of human recombinant FGFR2 at 40 nM in presence of ATP by radiometric assay relative to control
[20] = target: Tyrosine-protein kinase JAK2 (Homo sapiens) (UniProt O60674); assay: Inhibition of human recombinant JAK2 at 40 nM related to control ULK1
[21] = target: Serine/threonine-protein kinase Nek7 (Homo sapiens) (UniProt Q8TDX7); assay: Inhibition of human recombinant NEK7 at 40 nM in presence of ATP by radiometric assay relative to control
Serine/threonine-protein kinase Nek7 (Homo sapiens), sequence (Q8TDX7 whole entry, looked up): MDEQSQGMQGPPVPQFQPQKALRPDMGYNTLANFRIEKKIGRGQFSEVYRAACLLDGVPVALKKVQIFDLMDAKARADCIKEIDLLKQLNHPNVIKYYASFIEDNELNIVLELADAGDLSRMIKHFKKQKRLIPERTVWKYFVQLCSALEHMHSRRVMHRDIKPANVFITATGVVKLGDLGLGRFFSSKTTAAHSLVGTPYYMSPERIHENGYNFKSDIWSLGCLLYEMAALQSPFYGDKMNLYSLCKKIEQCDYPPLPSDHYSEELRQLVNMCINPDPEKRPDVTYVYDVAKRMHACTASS

[22] = target: Ribosomal protein S6 kinase alpha-6 (Homo sapiens) (UniProt Q9UK32); assay: Inhibition of human recombinant RSK4 at 40 nM in presence of ATP by radiometric assay relative to control

inhibition [1]: 92%
inhibition [2]: 2%
fold change (FC) [3]: 0
fold change (FC) [4]: 0
inhibition [5]: 5%
fold change (FC) [6]: 0.04
SMILES: CNC(=O)c1ccccc1Oc1nc(Nc2cc(OC)c(OC)c(OC)c2)ncc1Br

inhibition [7]: 5%
fold change (FC) [8]: 0.14
fold change (FC) [9]: 0
fold change (FC) [10]: 0.01
fold change (FC) [11]: 0
inhibition [12]: 11%
inhibition [13]: 40%
inhibition [14]: 24%
fold change (FC) [15]: 0
fold change (FC) [16]: 0.08
fold change (FC) [17]: 0
SMILES: CC(C)[C@H](NC(=O)c1cc(-c2cnn3cc(-c4ccc(OCCN5CCCCC5)cc4)cnc23)cs1)C(F)(F)F

inhibition [18]: 3%
inhibition [19]: 0%
fold change (FC) [20]: 0
inhibition [21]: 0%
inhibition [22]: 0%
SMILES: O=C(N[C@@H](C1CC1)C(F)(F)F)c1cc(-c2cnn3cc(-c4ccc(F)cc4)cnc23)cs1
